MLL AF4-AF9 inh: blocks AF4 peptide binding to human AF9; P42568; AlphaScreen, biotin-AF4 peptide binding to FLAG-AF9; inhibition, % at 10 µM; 350,000 tested, 0.47% active; AID 651704;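 active = every replicate reaching a set inhibition limit, whatever the replicate mean, cut at about 25% in these data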;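 note: 0% = plate neutral control median and 100% = total signal loss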
Target sequence (P42568 whole entry, looked up): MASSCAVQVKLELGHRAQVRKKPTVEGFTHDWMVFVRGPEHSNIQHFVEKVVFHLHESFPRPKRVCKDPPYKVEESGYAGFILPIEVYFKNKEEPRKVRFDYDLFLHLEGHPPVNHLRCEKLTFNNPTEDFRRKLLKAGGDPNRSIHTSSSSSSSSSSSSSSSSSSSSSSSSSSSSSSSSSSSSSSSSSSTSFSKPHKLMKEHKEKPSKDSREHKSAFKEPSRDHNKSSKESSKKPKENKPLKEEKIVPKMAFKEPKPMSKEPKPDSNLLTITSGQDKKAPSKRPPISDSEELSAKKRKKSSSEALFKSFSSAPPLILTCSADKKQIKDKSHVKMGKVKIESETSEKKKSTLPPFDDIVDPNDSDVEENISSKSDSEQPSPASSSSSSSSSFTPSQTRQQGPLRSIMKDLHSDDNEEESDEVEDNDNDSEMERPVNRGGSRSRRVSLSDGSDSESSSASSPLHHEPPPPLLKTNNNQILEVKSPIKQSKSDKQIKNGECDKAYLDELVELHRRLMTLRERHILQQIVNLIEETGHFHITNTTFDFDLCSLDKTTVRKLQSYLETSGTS
S100A4 MyoIIA: inhibitors of human S100A4 binding to myosin IIA peptide; P26447; S100A4/TAMRA-MyoIIA peptide fluorescence polarization; inhibition, % at 10.7 µM; 360,000 tested, 0.14% active; AID 652163;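 active = mean inhibition of at least 70% across replicates, with every replicate also reaching that level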
Target sequence (P26447 whole entry, looked up): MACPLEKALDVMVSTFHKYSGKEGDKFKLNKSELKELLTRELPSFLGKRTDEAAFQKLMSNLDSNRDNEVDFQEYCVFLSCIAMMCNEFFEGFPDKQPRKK
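Test system – S100A4 monomer (human) · Compound – single-point compound testing · Schedule – 5 min incubation before reading · Probe or stimulus – TAMRA-labelled myosin IIA heavy-chain peptide probe, 5 nM · Benchmarks – neutral control DMSO, positive control TFP · Medium – Calcium-containing HEPES buffer, pH 7.2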
Rtt109 Vps75: inhibitors of Candida albicans Rtt109/Vps75 histone acetyltransferase. Q5AAJ8. purified Rtt109/Vps75, ThioGlo CoA-SH fluorescence, 4 h. inhibition, % at 34.9 µM. 330,000 tested, 0.16% active. AID 540336;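 active = inhibition of at least 50% in every replicate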
ERAP1 HTS inh: blocks human ERAP1 aminopeptidase activity | recombinant ERAP1, Leu-AMC fluorescence, 60 min | inhibition, % at 10.7 µM | 340,000 tested, 0.15% active;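 active = mean replicate inhibition of at least 30%, or all replicates individually reaching that 30% level; inactive = mean below 30% and not every replicate reaching it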;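 note: 0% = neutral control wells and 100% = L-leucinethiol positive control wells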
miR122 inh: inhibitors of miR-122 in Huh7 cells | activation (reporter increase), % at 12.5 µM | AID 602342 | Huh7 miR-122 Renilla luciferase sensor, 48 h; neutral wells = 0, positive control = 100 | 340,000 tested, 0.3% active;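 active = mean replicate activation score at least 90 and every replicate individually at or above 90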;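 note: higher luciferase means less miR-122 activity so hits act as miR-122 inhibitors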
Starred values were filed as active, the others as inactive; ! = not active in a repeat; [ ] = remark or other dose. This is a sample that favours compounds with a hit; in the whole collection about 0.86% have one here.

`C[C@@H]1CN([C@@H](C)CO)C(=O)Cc2cc(NC(=O)CCCN(C)C)ccc2O[C@H]1CN(C)C(=O)Nc1ccccc1` gave MLL AF4-AF9 inh -5, S100A4 MyoIIA 8 and ERAP1 HTS inh 0.
Screening Cc1cccc(-c2ccc([C@@H]3[C@H](CO)N4C(=O)CN(C(=O)c5cccnc5)C[C@@H]34)cc2)c1 returned MLL AF4-AF9 inh 12, S100A4 MyoIIA 15 and ERAP1 HTS inh 0.
Screening Cc1[nH]c2ccccc2c1N=Nc1cc(C(=O)O)cc(C(=O)O)c1 returned MLL AF4-AF9 inh 1, S100A4 MyoIIA -3, Rtt109 Vps75 -4, ERAP1 HTS inh 12 and miR122 inh -3.
`CCCC(=O)Nc1ccc2c(c1)C(=O)N(C)C[C@H](OC)[C@H](C)CN(Cc1ccccc1F)[C@H](C)CO2` gave MLL AF4-AF9 inh 2, S100A4 MyoIIA 14, ERAP1 HTS inh 1 and miR122 inh 0[16.7 µM].
For CCCC(=O)NC(=S)Nc1ccc(S(=O)(=O)Nc2ccc(OCC)cc2)cc1 the results were Rtt109 Vps75 7 and miR122 inh 181*.
Screening COCC(=O)OCC(=O)Nc1cc(C)c(C)cc1[N+](=O)[O-] returned MLL AF4-AF9 inh -1, S100A4 MyoIIA -2, Rtt109 Vps75 50* and ERAP1 HTS inh 0.
Screening CN(C)c1ccc(Nc2ncnc3ccc(Br)cc23)cc1 returned MLL AF4-AF9 inh 26*, S100A4 MyoIIA -7, Rtt109 Vps75 -4, ERAP1 HTS inh -2 and miR122 inh 6.
Cc1cc(N(CCO)CCO)ccc1N=Nc1cc(F)ccc1F was read as MLL AF4-AF9 inh 35*, S100A4 MyoIIA -4, Rtt109 Vps75 -1, ERAP1 HTS inh 4 and miR122 inh -9.
CCCOC(=O)C1=C(C)NC2=C(C(=O)CC(C)(C)C2)C1c1ccc(N(C)C)cc1 (stereo unspecified) was read as Rtt109 Vps75 0 and miR122 inh 15.
For COc1ccc(C(C(=O)NC2CCCCC2)N(Cc2cccs2)C(=O)Cc2c[nH]c3ccccc23)cc1 (stereo unspecified) the results were Rtt109 Vps75 2 and miR122 inh 65.
Screening C[C@@H]1CN([C@H](C)CO)S(=O)(=O)c2ccc(C#CCN(C)C)cc2O[C@@H]1CN(C)CC1CC1 returned MLL AF4-AF9 inh 7, S100A4 MyoIIA 96*, ERAP1 HTS inh 1 and miR122 inh 2[16.7 µM].
Screening CCC[n+]1c(C)sc2c(OC)ccc(OC)c21 returned MLL AF4-AF9 inh -5, S100A4 MyoIIA 0, Rtt109 Vps75 inconclusive, ERAP1 HTS inh 52* and miR122 inh -2.
`COc1ccc(C(=O)NNC(=O)c2ccncc2)cc1` gave Rtt109 Vps75 65* and miR122 inh 1.
`COc1cccc2c1C(=O)c1c(O)c3c(c(O)c1C2=O)C[C@@](O)(C(=O)CO)C[C@@H]3O[C@H]1C[C@H](N)[C@H](O)[C@H](C)O1` gave MLL AF4-AF9 inh 19, S100A4 MyoIIA 178*, Rtt109 Vps75 inconclusive, ERAP1 HTS inh 7 and miR122 inh -69.
Screening CC1(C)CC2(CC(c3ccc(F)cc3)c3ccc(O)cc3O2)NC(=S)N1 (stereo unspecified) returned MLL AF4-AF9 inh -2, S100A4 MyoIIA 0, Rtt109 Vps75 1 and ERAP1 HTS inh 0.
CN(C)CC#Cc1ccc([C@@H]2[C@H](CO)N3CCCCN(CC4CC4)C[C@@H]23)cc1 was read as MLL AF4-AF9 inh 27*, S100A4 MyoIIA 0, ERAP1 HTS inh 3 and miR122 inh 2[16.7 µM].
Screening Cc1ccc(Nc2c(-c3ccccn3)nc3ccc(C)cn23)cc1 returned S100A4 MyoIIA 1, Rtt109 Vps75 3, ERAP1 HTS inh 5 and miR122 inh 10.
For CC1Cc2ccccc2N1C(=O)COC(=O)c1ccc(O)cc1 (stereo unspecified) the results were MLL AF4-AF9 inh -32, S100A4 MyoIIA 2, Rtt109 Vps75 52*, ERAP1 HTS inh 4 and miR122 inh -2.
`C[C@@H]1CN([C@@H](C)CO)C(=O)c2cc(NS(=O)(=O)c3ccc(Cl)cc3)ccc2O[C@H]1CN(C)Cc1ccccc1` gave MLL AF4-AF9 inh 25*, S100A4 MyoIIA 10, ERAP1 HTS inh 2 and miR122 inh 26[16.7 µM].
`COc1ccc(N2CCN(C(=O)C(=O)c3c(C)n(C)c4ccccc34)CC2)cc1` gave MLL AF4-AF9 inh 0, S100A4 MyoIIA -16, Rtt109 Vps75 -1, ERAP1 HTS inh -7 and miR122 inh -5.
For COc1ccc(C(=O)Nc2cc([N+](=O)[O-])ccc2N2CCN(C)CC2)cc1 the results were Rtt109 Vps75 10.
COc1ccccc1-c1nc2cc3ccccc3cc2nc1-c1ccccc1 was read as MLL AF4-AF9 inh 26*, S100A4 MyoIIA -4, Rtt109 Vps75 -5 and ERAP1 HTS inh 0.
CC(C)CCNc1nnnc2c1sc1nc(N3CCOCC3)c3c(c12)CC(C)(C)SC3 was read as Rtt109 Vps75 0 and miR122 inh 2.
C[C@@H]1CN([C@H](C)CO)C(=O)c2cc(C3=CCCCC3)cnc2O[C@H]1CN(C)S(C)(=O)=O was read as miR122 inh -4[16.7 µM].
`C[C@@H]1CCCCO[C@H](CN(C)C(=O)Nc2ccc3c(c2)OCO3)[C@H](C)CN([C@@H](C)CO)C(=O)c2cc(NC(=O)C3CCCCC3)ccc2O1` gave MLL AF4-AF9 inh 3, S100A4 MyoIIA -4, ERAP1 HTS inh 0 and miR122 inh 6[16.7 µM].
`CCSc1ccc2c(c1)N(CCCN1CCN(C)CC1)c1ccccc1S2` gave MLL AF4-AF9 inh 65*, S100A4 MyoIIA -3, Rtt109 Vps75 18, ERAP1 HTS inh 28 and miR122 inh -3.
Screening COc1ccccc1NS(=O)(=O)c1cc(NC(=O)c2sccc2C)ccc1N1CCCC1 returned Rtt109 Vps75 -5 and miR122 inh 173*.
`O=C(C[C@@H]1CC[C@@H]2[C@H](COC[C@@H](O)CN2C(=O)c2cccnc2)O1)NCc1ccc(Cl)cc1` gave MLL AF4-AF9 inh -1, S100A4 MyoIIA -105, ERAP1 HTS inh -10 and miR122 inh 10[16.7 µM].
